From PubChem BioAssay
Shown are actives, neighbours in structure and some others; about 4.7% of the full set was active somewhere.
RGS4 pot = potentiators or activators of RGS4; HEK293 M3R/inducible RGS4, carbachol calcium flux Fluo4; active compounds read low; 310,000 compounds, 0.92% hits; B-score at 10 µM;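 active = B-score of the integrated calcium signal more than 4 SD below the library mean, with starting fluorescence not abnormally high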;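 note: negative B-score means reduced calcium response which marks RGS4 activation or potentiation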
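Material: M3R-expressing HEK293 line, RGS4 induced by doxycycline | Schedule: Overnight RGS4 induction, 30 min dye load 37 °C, 20 min compound RT | Measured by: Fluo4 fluorescence kinetic imaging of calcium | Read-out: Integrated calcium ratio converted to B score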
MrgX1 agonist = agonists of human MrgX1 receptor. Q96LB2. MrgX1-HEK293 cells, Fluo-4 calcium fluorescence, agonist mode; active compounds read high. B-score at 10 µM. 310,000 compounds, 0.44% hits. AID 588627;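 active = calcium response B-score plate-corrected fluorescence ratio at least 3 library SD, with starting fluorescence B-score inside 5 SD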
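times = overnight plating, then 30 min 37 °C plus 30 min room-temperature dye loading | assay system = stable human MrgX1 HEK293 cell line | input = fifteen thousand cells per well | signal = kinetic calcium dye fluorescence, Fluo-4 NW | dosing = compound delivered in addition one of three | read-out = B-scored fluorescence response ratio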
KCC2 mod = modulates chloride dependent transport by human KCC2; KCC2 cells, thallium flux FluoZin-2 fluorescence; 190,000 compounds, 2.2% hits; B-score of Tl+ flux slope (higher = more flux/activation; lower = inhibition) at 10 µM; Q9H2X9;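 active = thallium flux slope and its plate-corrected score both differing from the plate sample mean at a set confidence after two filtering rounds, in either direction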;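 note: slope of fluorescence scaled to starting intensity during 10 to 20 s after thallium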
Target sequence (Q9H2X9 whole entry, looked up): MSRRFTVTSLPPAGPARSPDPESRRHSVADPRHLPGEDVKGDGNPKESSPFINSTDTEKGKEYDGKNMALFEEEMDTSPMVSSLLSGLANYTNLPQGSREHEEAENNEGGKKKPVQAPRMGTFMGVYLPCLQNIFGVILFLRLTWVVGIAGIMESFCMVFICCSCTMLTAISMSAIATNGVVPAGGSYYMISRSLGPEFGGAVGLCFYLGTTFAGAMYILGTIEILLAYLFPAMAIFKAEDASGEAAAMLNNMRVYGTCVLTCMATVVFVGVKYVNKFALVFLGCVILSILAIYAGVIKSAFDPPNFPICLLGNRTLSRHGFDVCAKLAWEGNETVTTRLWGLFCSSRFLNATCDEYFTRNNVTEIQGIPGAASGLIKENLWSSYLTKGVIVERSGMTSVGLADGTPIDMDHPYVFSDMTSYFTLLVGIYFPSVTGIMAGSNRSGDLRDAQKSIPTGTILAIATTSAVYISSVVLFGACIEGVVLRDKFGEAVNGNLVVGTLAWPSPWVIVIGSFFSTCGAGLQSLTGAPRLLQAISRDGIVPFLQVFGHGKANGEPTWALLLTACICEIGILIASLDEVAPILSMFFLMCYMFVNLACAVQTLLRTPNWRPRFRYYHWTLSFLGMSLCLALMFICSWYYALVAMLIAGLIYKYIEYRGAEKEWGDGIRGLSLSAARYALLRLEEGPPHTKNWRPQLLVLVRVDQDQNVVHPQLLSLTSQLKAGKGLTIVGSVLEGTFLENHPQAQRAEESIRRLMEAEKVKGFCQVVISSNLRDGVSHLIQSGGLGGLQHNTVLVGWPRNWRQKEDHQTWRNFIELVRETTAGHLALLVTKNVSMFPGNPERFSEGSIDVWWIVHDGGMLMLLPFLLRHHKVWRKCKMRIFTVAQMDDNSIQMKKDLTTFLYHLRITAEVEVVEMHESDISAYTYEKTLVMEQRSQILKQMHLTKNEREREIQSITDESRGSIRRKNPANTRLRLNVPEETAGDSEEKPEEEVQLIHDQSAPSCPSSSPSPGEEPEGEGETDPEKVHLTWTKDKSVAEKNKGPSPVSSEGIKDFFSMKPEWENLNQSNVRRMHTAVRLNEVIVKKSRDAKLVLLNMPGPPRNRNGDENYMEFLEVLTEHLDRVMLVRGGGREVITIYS
MrgX1 allo act = human MrgX1 positive allosteric modulation, primary screen; 310,000 compounds, 0.63% hits; MrgX1-HEK293, Fluo-4 calcium flux, FDSS; active compounds read high; B-score at 10 µM; Q96LB2;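 active = plate-corrected calcium response at least 3 library SD above typical, normal starting fluorescence, not activating the receptor alone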;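 note: compound read alongside a low EC10 to EC30 dose of BAM8-22 agonist; peak minus trough fluorescence over baseline measured at the second addition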
RGS4 inh = inhibitors of human RGS4; P49798; HEK293 M3R/RGS4 inducible, Fluo-4 calcium flux; active compounds read high; triggered by carbachol at its EC20; B-score at 10 µM; 310,000 compounds, 0.45% hits; AID 463165;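 active = B-score, a plate-corrected calcium signal, over three deviations above library mean, with baseline fluorescence within five deviations of library mean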;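 note: RGS4 expression induced by doxycycline in cells with stable M3 receptor; B-score is computed from the integrated fluorescence ratio over baseline after carbachol; higher B-score means a larger calcium signal and so more RGS4 inhibition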
MrgX1 antag = human MrgX1 receptor antagonism, primary screen | MRGX1-HEK293 calcium flux, Fluo-4, BAM8-22 antagonism; active compounds read low | B-score at 10 µM | 310,000 compounds, 1.3% hits;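 active = calcium-response B-score plate-corrected more than 3 library SD below zero, starting fluorescence within 5 deviations, no agonist response on first addition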;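 note: peak minus trough fluorescence over baseline after final BAM8-22 challenge near maximal dose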
MrgX1 antag conf = reconfirmed antagonist of human MrgX1 receptor signaling. shares compounds with MrgX1 antag. MrgX1-HEK293, BAM8-22 calcium flux, Fluo-4; active compounds read low. remaining BAM8-22 calcium response % of control (active compounds read low), % at 10 µM. 2,300 compounds, 19% hits. AID 602420;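 active = remaining agonist calcium response no higher than 100% minus 3 SD of agonist-only control wells, with starting fluorescence near control levels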;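 note: agonist BAM8-22 given at a near maximal EC90 to ECmax level; peak minus minimum fluorescence divided by baseline after agonist addition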
HEK293 Ca flux = activity in parental HEK293 cells lacking MrgX1; shares compounds with MrgX1 antag; Fluo-4 calcium fluorescence, FDSS; fluorescence ratio F(max-min)/F0 at 10 µM; 4,000 compounds, 2% hits; AID 624111;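 active = duplicate-averaged calcium fluorescence ratio at least three times the standard deviation of buffer wells, a nonspecific response in parental cells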
HEK293 Ca counter = counter-screen for MrgX1 allosteric activators: effect in parental HEK293 cells. shares compounds with MrgX1 antag. AID 624114. fluorescence ratio F(max-min)/F0 at 10 µM. 4,000 compounds, 0.4% hits. parental HEK293 calcium flux, Fluo-4 fluorescence ratio; active compounds read high;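 active = calcium fluorescence ratio, averaged over duplicates, at least 3 SD of the buffer-well ratio, meaning a nonspecific response in receptor-free cells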;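 note: untransfected parental HEK293 lacking MrgX1 used as counterscreen for MrgX1 allosteric activators; fluorescence change taken during the second addition on a kinetic imager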
HEK293 Ca cntr2 = activity in parental HEK293 cells lacking MrgX1 receptor. shares compounds with MrgX1 antag. Fluo-4 calcium fluorescence (FDSS); active compounds read high. fluorescence ratio F(max-min)/F0 at 10 µM. 4,000 compounds, 8.7% hits. AID 624115;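 active = calcium fluorescence ratio at least three times the spread of buffer wells, meaning a non-specific response in parental cells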
A number is an active result; n = inactive; x = no result shown.

SMILES	RGS4 pot	MrgX1 agonist	KCC2 mod	MrgX1 allo act	RGS4 inh	MrgX1 antag	MrgX1 antag conf	HEK293 Ca flux	HEK293 Ca counter	HEK293 Ca cntr2
CCn1c(=O)c(C(=O)NNC(=O)Cc2ccccc2)c(O)c2ccccc21	n	n	x	n	n	n	x	x	x	x
CCCCCNC(=O)c1cc(S(=O)(=O)N2CCCCC2)ccc1F	n	n	n	n	n	-7.9	n	n	n	n
COc1ccc(CC(=O)NC2CCS(=O)(=O)C2)cc1 (centres undefined)	n	n	x	n	n	n	x	x	x	x
Cc1ccsc1-c1nc(CSCC(=O)NCc2ccc3c(c2)OCO3)c(C)o1	n	n	x	n	n	-4.8	n	n	n	51
Cc1ccc(CN2CCCNC2=O)cc1	n	n	n	n	n	-4.88	n	n	n	n
COc1ccc(-c2csc(NC(=O)C3CCN(c4ncnc5sc(C)c(C)c45)CC3)n2)cc1OC	n	n	x	n	n	-6	79%	n	n	n
Nc1cc(=O)[nH]c(SCc2nnnn2-c2ccc(Cl)cc2)n1	n	n	n	n	n	-6.9	n	n	n	n
CN(CC(=O)Nc1ccccc1Br)C(=O)COc1cccc2c1OC(C)(C)C2	n	n	x	n	n	n	x	x	x	x
CCCn1c(SCC(=O)NNC(=O)c2ccc(C)cc2)nnc1C(C)C	n	n	x	n	n	n	x	x	x	x
Cc1ccc(S(=O)(=O)c2nc(-c3cccs3)oc2SCC(N)=O)cc1	n	n	x	n	n	-7.12	n	n	n	n
Nc1nnnn1/N=C/C=C/c1ccccc1	n	n	n	n	n	n	x	x	x	x
Cc1ccc(NC(=S)N2CCN(c3ccccc3F)CC2)c(C)c1	n	n	x	n	n	n	x	x	x	x
CC(=O)Nc1nc(C(=O)O)cs1	n	n	n	n	n	-4.9	81%	n	n	n
c1ccc(CSc2nnc(-c3cccs3)n2Cc2ccco2)cc1	n	n	n	n	n	-5.8	83%	n	n	n
CCN(CC(=O)Nc1ccccc1OC)C(=O)CCOc1ccc(C(C)(C)C)cc1	n	n	x	n	n	n	x	x	x	x
CS(=O)(=O)N1CCC(Oc2ccccc2C(=O)N2CCCCC2CO)CC1 (centres undefined)	n	n	n	n	n	-4.6	n	n	n	n
Cc1ccc(-c2nnc(-c3ccc(NC(=O)Cc4cccs4)cc3)o2)cc1	n	n	x	n	n	n	x	x	x	x
CC(=O)NCCc1ccc(S(=O)(=O)NC2OC(=O)c3ccccc32)cc1 (centres undefined)	n	n	x	n	n	-4.8	n	n	n	n
Cc1cc(C(=O)N2CC=C(c3ccccc3)CC2)c2ccccc2n1	n	n	x	n	n	-4.72	n	n	n	n
CSc1ccc(C(=O)N2CCC(CCC(=O)NCc3ccc(F)cc3)CC2)cc1	n	x	x	x	n	x	x	x	x	x
CCOC(=O)c1c(CC(C)C)csc1NC(C)=O	n	n	n	n	n	n	x	x	x	x
CN(C)C(CNC(=O)CCc1nc2sc3c(c2c(=O)[nH]1)CCCC3)c1ccccc1 (centres undefined)	n	n	x	n	n	-6.5	n	n	n	n
CCn1nnc2c(=O)oc3ccccc3c21	n	n	n	n	n	n	x	x	x	x
CC(C)c1ccc(N)c(S(=O)(=O)O)c1	n	n	n	n	n	n	x	x	x	x
CC(C)(C)CC(=O)Nc1cc2c3c(c1)CC(=O)N3CCC2	n	n	x	n	n	n	x	x	x	x
